Results as given in ChEMBL document CHEMBL1136012, “Synthesis and structure-activity relationships of novel 7-substituted 1,4-dihydro-4-oxo-1-(2-thiazolyl)-1,8-naphthyridine-3-carboxylic acids as antitumor agents. Part 1” (J Med Chem, 2002).
In brackets after ≈: the same amount, converted by molar mass.

Key:
P388 [1] = assay: Cytotoxic activity of compound against Murine P388 Leukemia; type: functional, cell-based, Mus musculus
In short: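 Murine P388 cells were cultured in EMEM with 10% FBS, 2 mM glutamine, 50 units/mL penicillin and 50 μg/mL streptomycin. They were seeded at (1–2) × 10^4 cells/mL without preincubation and exposed to varying concentrations for 72 h at 37 °C, 5% CO2. MTT was then added for 4 h, formazan dissolved in DMSO and read at 570/690 nm.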

P388 [2] = assay: In vitro antitumor activity of compound against P388 leukemia cells at a dose of […] mg/kg; type: functional, Mus musculus; design: concentration or dose not given beside the values
P388 [3] = assay: […] antitumor activity of compound against P388 leukemia cells at a dose of 3.13 mg/kg; type: functional, Mus musculus
In short: (§1)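 In vivo study: BDF1 mice received 10^6 P388 leukemia cells ip as diluted ascites fluid. Test compounds were suspended in 0.4% CMC and given ip on days 1 and 5 after implantation, with seven mice per group. The endpoint is T/C% = median survival time of the treated group / median survival time of controls × 100.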

P388 [4] = assay: […] antitumor activity of compound against P388 leukemia cells at a dose of 50 mg/kg; type: functional, Mus musculus; in short: as §1
P388 [5] = assay: […] antitumor activity of compound against P388 leukemia cells at a dose of 6.25 mg/kg; type: functional; in short: as §1
[6] = Mus musculus, P388, read-out: IC50

## COc1cnc(-n2cc(C(=O)O)c(=O)c3cc(F)c(N4CCC(N)C4)nc32)s1.Cl (centres undefined)
P388 [1]; [6]
  IC50: 0.35 µg/mL

## CO[C@H]1CN(c2nc3c(cc2F)c(=O)c(C(=O)O)cn3-c2nccs2)C[C@@H]1N.Cl (stereo in doubt; (S,S)-43j)
P388 [1]; p388
  IC50: 0.023 µg/mL

## Cl.O=C(O)c1cn(-c2nccs2)c2nc(N3CC[C@@H](O)C3)c(F)cc2c1=O
P388 [1]; [6]
  IC50: 0.065 µg/mL

## Cl.NC1(CO)CCN(c2nc3c(cc2F)c(=O)c(C(=O)O)cn3-c2nccs2)C1 (centres undefined)
P388 [1]; [6]
  IC50: 0.084 µg/mL

## Cl.O=C(O)c1cn(-c2nccs2)c2nc(N3CCCC3)c(F)cc2c1=O
P388 [1]; [6]
  IC50: 0.08 µg/mL

## Cl.O=C(O)c1cn(-c2nccs2)c2nc(N3C[C@@H]4CCCN[C@@H]4C3)c(F)cc2c1=O
P388 [1]; [6]
  IC50: 0.304 µg/mL

## Cc1cc(-n2cc(C(=O)O)c(=O)c3cc(F)c(N4CCC(N)C4)nc32)on1.Cl (centres undefined)
P388 [1]; [6]
  IC50: 0.58 µg/mL

## Cl.NC1CCN(c2nc3c(cc2F)c(=O)c(C(=O)O)cn3-c2cccs2)C1 (centres undefined)
P388 [1]; [6]
  IC50: 1.2 µg/mL

## Cl.NC1CCN(c2nc3c(cc2F)c(=O)c(C(=O)O)cn3C2CC2)C1 (centres undefined)
P388 [1]; [6]
  IC50: 7.9 µg/mL

## CC1(N)CCN(c2nc3c(cc2F)c(=O)c(C(=O)O)cn3-c2nccs2)C1.Cl (centres undefined)
P388 [2]
  T/C: 213%
P388 [3]
  T/C: 138%
P388 [1]; [6]
  IC50: 0.026 µg/mL
P388 [4]
  T/C: >375%

## CISPLATIN
P388 [3]; Mus musculus
  T/C: 239%
P388 [5]; Mus musculus
  T/C: 290%

## Cl.O=C(O)c1cn(-c2nccs2)c2nc(-n3ccnc3)c(F)cc2c1=O
P388 [1]; [6]
  IC50: > 10 µg/mL

## Cl.NC1CCN(c2nc3c(cc2F)c(=O)c(C(=O)O)cn3-c2nc3ccccc3s2)C1 (centres undefined)
P388 [1]; [6]
  IC50: 0.049 µg/mL

## Cl.NC1CCN(c2nc3c(cc2F)c(=O)c(C(=O)O)cn3-c2nc(-c3ccccc3)cs2)C1 (centres undefined)
P388 [1]; [6]
  IC50: 0.052 µg/mL

## Cc1nc(-n2cc(C(=O)O)c(=O)c3cc(F)c(N4CCC(N)C4)nc32)sc1C.Cl (centres undefined)
P388 [1]; [6]
  IC50: 0.18 µg/mL

## Cl.NC1CCN(c2c(F)cc3c(=O)c(C(=O)O)cn(-c4nccs4)c3c2F)C1 (centres undefined)
P388 [1]; [6]
  IC50: 55 µg/mL

## Cl.NC1CCN(c2nc3c(cc2F)c(=O)c(C(=O)O)cn3-c2ncc(Cl)s2)C1 (centres undefined)
P388 [1]; [6]
  IC50: 0.094 µg/mL

## Cl.NC1CCN(c2nc3c(cc2F)c(=O)c(C(=O)O)cn3-c2ccccn2)C1 (centres undefined)
P388 [1]; [6]
  IC50: > 10 µg/mL

## Cl.NC1CCN(c2cc3c(cn2)c(=O)c(C(=O)O)cn3-c2nccs2)C1 (centres undefined)
P388 [1]; [6]
  IC50: > 1 µg/mL

## Cl.NC1CCN(c2nc3c(cc2F)c(=O)c(C(=O)O)cn3Cc2nccs2)C1 (centres undefined)
P388 [1]; [6]
  IC50: > 10 µg/mL

## COc1cccc2c1C(=O)c1c(O)c3c(c(O)c1C2=O)C[C@@](O)(C(=O)CO)C[C@@H]3O[C@H]1C[C@H](N)[C@H](O)[C@H](C)O1 [DOXORUBICIN]
P388 [3]
  T/C: 235%
P388 [1]; [6]
  IC50: 0.004 µg/mL (≈ 7.36 nM)
P388 [5]
  T/C: 293%

## Cl.NCC1CN(c2nc3c(cc2F)c(=O)c(C(=O)O)cn3-c2nccs2)CCO1 (centres undefined)
P388 [1]; [6]
  IC50: 1.73 µg/mL

## Cl.NC1CCN(c2ncc3c(=O)c(C(=O)O)cn(-c4nccs4)c3n2)C1 (centres undefined)
P388 [1]; [6]
  IC50: 0.047 µg/mL

## Cl.O=C(O)c1cn(-c2nccs2)c2nc(N3CCSCC3)c(F)cc2c1=O
P388 [1]; [6]
  IC50: 1.74 µg/mL

## CO[C@@H]1CN(c2nc3c(cc2F)c(=O)c(C(=O)O)cn3-c2nccs2)C[C@H]1N.Cl
P388 [1]; [6]
  IC50: 0.068 µg/mL

## Cl.O=C(O)c1cn(-c2nccs2)c2nc(N3CC4NCCOC4C3)c(F)cc2c1=O (centres undefined)
P388 [1]; [6]
  IC50: > 1 µg/mL

## C[C@@H]1CN(c2nc3c(cc2F)c(=O)c(C(=O)O)cn3-c2nccs2)C[C@@H]1N.Cl
P388 [1]; [6]
  IC50: 0.057 µg/mL

## CN(C)C1CCN(c2nc3c(cc2F)c(=O)c(C(=O)O)cn3-c2nccs2)C1.Cl (centres undefined)
P388 [2]
  T/C: 175%
P388 [3]
  T/C: 138%
P388 [1]; [6]
  IC50: 0.057 µg/mL
P388 [4]
  T/C: 225%

## Cl.NC1C=CC[C@H]2CN(c3nc4c(cc3F)c(=O)c(C(=O)O)cn4-c3nccs3)C[C@@H]12 (some centres undefined)
P388 [1]; [6]
  IC50: 0.15 µg/mL

## COc1ccccc1N1CCN(c2nc3c(cc2F)c(=O)c(C(=O)O)cn3-c2nccs2)CC1.Cl
P388 [1]; [6]
  IC50: > 1 µg/mL
